{"source": "ChEMBL document CHEMBL5705899", "about": "(Biochem J, 2014)", "key": {"[1]": {"biological_target": "Glycogen synthase kinase-3 beta (Homo sapiens) (UniProt P49841)", "assay": "Inhibition of recombinant human His6-tagged GSK3beta (2 to 420 residues) expressed in baculovirus infected Sf21 cells assessed as remaining activity at 1 uM using phospho-GS2 peptide as substrate incubated for 30 mins in presence of [gamma-33P]ATP by filter binding method relative to control"}, "[2]": {"biological_target": "PI3K p110 beta/p85 alpha (Homo sapiens) (UniProt P27986+P42338)", "sequence (P27986 2-724 limits assumed)": "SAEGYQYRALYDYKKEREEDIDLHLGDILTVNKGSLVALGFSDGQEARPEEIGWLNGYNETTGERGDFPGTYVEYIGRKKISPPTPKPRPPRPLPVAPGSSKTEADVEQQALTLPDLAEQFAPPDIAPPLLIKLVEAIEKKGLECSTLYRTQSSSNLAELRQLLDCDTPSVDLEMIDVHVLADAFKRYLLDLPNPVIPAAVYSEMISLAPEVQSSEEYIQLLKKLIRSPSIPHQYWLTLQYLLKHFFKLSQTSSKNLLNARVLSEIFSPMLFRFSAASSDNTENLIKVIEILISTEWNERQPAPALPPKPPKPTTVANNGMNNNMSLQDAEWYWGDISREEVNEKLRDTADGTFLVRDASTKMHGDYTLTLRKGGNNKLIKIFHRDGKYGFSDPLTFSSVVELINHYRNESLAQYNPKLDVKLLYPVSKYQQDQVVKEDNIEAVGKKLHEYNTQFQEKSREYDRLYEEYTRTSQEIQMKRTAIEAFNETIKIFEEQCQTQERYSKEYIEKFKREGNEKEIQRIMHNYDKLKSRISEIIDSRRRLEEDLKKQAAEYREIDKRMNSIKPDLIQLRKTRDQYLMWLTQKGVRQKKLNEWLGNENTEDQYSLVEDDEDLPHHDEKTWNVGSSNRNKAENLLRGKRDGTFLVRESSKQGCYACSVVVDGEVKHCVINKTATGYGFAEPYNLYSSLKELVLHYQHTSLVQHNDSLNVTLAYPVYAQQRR", "sequence (P42338 whole entry partner, the tested form may be a part)": "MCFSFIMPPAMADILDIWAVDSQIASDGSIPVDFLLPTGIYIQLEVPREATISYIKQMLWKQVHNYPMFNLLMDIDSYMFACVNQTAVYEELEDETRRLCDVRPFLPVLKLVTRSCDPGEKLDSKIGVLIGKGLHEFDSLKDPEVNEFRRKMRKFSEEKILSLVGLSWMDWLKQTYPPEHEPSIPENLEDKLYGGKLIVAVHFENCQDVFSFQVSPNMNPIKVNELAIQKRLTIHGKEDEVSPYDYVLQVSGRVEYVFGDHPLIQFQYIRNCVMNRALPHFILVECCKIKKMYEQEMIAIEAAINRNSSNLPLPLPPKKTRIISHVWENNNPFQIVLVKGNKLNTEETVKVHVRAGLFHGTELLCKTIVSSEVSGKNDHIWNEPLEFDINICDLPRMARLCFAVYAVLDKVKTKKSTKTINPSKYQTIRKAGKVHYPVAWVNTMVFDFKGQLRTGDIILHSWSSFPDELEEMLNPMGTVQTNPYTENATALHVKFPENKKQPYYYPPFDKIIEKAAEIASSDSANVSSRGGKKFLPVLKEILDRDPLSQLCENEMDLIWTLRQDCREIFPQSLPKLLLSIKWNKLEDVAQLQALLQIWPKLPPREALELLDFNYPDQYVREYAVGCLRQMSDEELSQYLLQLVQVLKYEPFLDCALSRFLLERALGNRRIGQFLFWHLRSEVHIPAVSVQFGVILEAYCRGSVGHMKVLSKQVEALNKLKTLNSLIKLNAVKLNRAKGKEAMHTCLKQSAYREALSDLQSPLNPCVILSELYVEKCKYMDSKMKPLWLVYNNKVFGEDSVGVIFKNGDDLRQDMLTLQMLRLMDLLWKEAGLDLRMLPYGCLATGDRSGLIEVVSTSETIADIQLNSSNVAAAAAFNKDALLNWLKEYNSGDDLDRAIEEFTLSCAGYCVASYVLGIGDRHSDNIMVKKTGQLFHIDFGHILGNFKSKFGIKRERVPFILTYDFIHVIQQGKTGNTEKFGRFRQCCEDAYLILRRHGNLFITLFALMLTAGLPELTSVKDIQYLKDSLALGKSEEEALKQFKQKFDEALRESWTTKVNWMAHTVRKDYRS", "assay": "Inhibition of recombinant human N-terminal His6-tagged PI3Kbeta (1 to 1070 residues)/p85A (1 to 724 residues) expressed in baculovirus expression system at 1 uM using diC8 PIP2 as substrate incubated for 60 mins by ADP-Glo assay"}, "[3]": {"biological_target": "Vascular endothelial growth factor receptor 1 (Homo sapiens) (UniProt P17948)", "assay": "Inhibition of recombinant human N-terminal GST-tagged VEGFR1 (784 to 1338 residues) expressed in baculovirus infected Sf21 cells assessed as remaining activity at 1 uM using KKKSPGEYVNIEFG as substrate incubated for 30 mins in presence of [gamma-33P]ATP by filter binding method relative to control"}, "[4]": {"biological_target": "Lymphokine-activated killer T-cell-originated protein kinase (Homo sapiens) (UniProt Q96KB5)", "sequence (Q96KB5 whole entry)": "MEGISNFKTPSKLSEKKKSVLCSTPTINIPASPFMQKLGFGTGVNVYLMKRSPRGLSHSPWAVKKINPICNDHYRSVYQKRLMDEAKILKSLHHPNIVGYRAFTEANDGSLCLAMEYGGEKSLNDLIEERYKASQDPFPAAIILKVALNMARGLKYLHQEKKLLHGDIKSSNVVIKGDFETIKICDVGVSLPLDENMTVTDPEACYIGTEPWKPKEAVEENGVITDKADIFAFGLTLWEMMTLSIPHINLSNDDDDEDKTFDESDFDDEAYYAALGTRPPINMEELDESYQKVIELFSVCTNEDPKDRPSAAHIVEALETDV", "assay": "Inhibition of human PBK at 1 uM using histon H1 as substrate in presence of 33P-ATP by ProQinase assay"}, "[5]": {"biological_target": "Homeodomain-interacting protein kinase 2 (Homo sapiens) (UniProt Q9H2X6)", "assay": "Inhibition of human HIPK2 at 1 uM using RBER-CHKtide as substrate in presence of 33P-ATP by ProQinase assay"}, "[6]": {"biological_target": "cAMP-dependent protein kinase catalytic subunit PRKX (Homo sapiens) (UniProt P51817)", "assay": "Inhibition of human PRKX at 1 uM using RBER-GSK3 as substrate in presence of 33P-ATP by ProQinase assay"}, "[7]": {"biological_target": "Activated CDC42 kinase 1 (Homo sapiens) (UniProt Q07912)", "assay": "Inhibition of human ACK1 at 1 uM using polyEy as substrate in presence of 33P-ATP by ProQinase assay"}, "[8]": {"biological_target": "Inhibitor of nuclear factor kappa-B kinase subunit alpha (Homo sapiens) (UniProt O15111)", "assay": "Inhibition of human IKKalpha at 1 uM using RBER-CHKtide as substrate in presence of 33P-ATP by ProQinase assay"}, "[9]": {"biological_target": "Serine/threonine-protein kinase Sgk2 (Homo sapiens) (UniProt Q9HBY8)", "assay": "Inhibition of human SGK2 at 1 uM using RBER-GSK3 as substrate in presence of 33P-ATP by ProQinase assay"}, "[10]": {"biological_target": "Phosphatidylinositol 4-kinase beta (Homo sapiens, UniProt Q9UBF8)", "assay": "Inhibition of PI4Kbeta (unknown origin) using D-myo-PtdIns as substrate incubated for 45 mins by ADP-Glo assay", "method_in_brief": "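PI4Kα: 1 nM enzyme, 72 μM ATP, 25 μM PtdIns. PI4Kβ: 2 nM enzyme, 220 μM ATP, 50 μM PtdIns. Reactions ran 45 min at ambient temperature; ADP-Glo reagent was added for 40 min, then detection reagent for 30 min, then luminescence was read.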"}, "[11]": {"biological_target": "NUAK family SNF1-like kinase 2 (Homo sapiens) (UniProt Q9H093)", "assay": "Inhibition of human SNARK at 1 uM using histone H2B as substrate in presence of 33P-ATP by ProQinase assay"}, "[12]": {"biological_target": "Testis-specific serine/threonine-protein kinase 2 (Homo sapiens) (UniProt Q96PF2)", "assay": "Inhibition of human TSK2 at 1 uM using RBER-CHKtide as substrate in presence of 33P-ATP by ProQinase assay"}, "[13]": {"biological_target": "Serine/threonine-protein kinase NLK (Homo sapiens) (UniProt Q9UBE8)", "assay": "Inhibition of human NLK at 1 uM using RBER-GSK3 as substrate in presence of 33P-ATP by ProQinase assay"}, "[14]": {"biological_target": "Mitogen-activated protein kinase 15 (Homo sapiens) (UniProt Q8TD08)", "assay": "Inhibition of recombinant human N-terminal His6-tagged ERK8 (2 to 544 residues) expressed in baculovirus infected Sf21 cells assessed as remaining activity at 1 uM using MBP as substrate incubated for 30 mins in presence of [gamma-33P]ATP by filter binding method relative to control"}, "[15]": {"biological_target": "Tyrosine-protein kinase Yes (Homo sapiens) (UniProt P07947)", "assay": "Inhibition of recombinant human N-terminal His6-tagged YES1 (1 to 543 residues) expressed in baculovirus infected Sf21 cells assessed as remaining activity at 1 uM using Poly(Glu,Tyr) as substrate incubated for 30 mins in presence of [gamma-33P]ATP by filter binding method relative to control"}, "[16]": {"biological_target": "Mitogen-activated protein kinase 13 (Homo sapiens) (UniProt O15264)", "sequence (O15264 whole entry, the tested form may be a part)": "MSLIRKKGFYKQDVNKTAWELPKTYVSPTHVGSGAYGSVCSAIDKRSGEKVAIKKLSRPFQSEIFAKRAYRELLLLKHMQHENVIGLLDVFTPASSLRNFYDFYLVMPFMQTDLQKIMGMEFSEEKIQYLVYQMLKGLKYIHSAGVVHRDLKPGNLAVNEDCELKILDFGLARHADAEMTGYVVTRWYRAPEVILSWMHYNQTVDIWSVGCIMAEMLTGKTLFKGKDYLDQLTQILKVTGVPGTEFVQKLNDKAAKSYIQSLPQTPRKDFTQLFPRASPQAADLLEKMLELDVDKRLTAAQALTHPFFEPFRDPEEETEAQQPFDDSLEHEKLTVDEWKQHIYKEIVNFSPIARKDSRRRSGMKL", "assay": "Inhibition of recombinant human GST-tagged P38delta (1 to 365 residues) expressed in Escherichia coli assessed as remaining activity at 1 uM using MBP as substrate incubated for 30 mins in presence of [gamma-33P]ATP by filter binding method relative to control"}, "[17]": {"biological_target": "SRSF protein kinase 3 (Homo sapiens) (UniProt Q9UPE1)", "assay": "Inhibition of human STK23 at 1 uM using RBER-CHKtide as substrate in presence of 33P-ATP by ProQinase assay"}, "[18]": {"biological_target": "Serine/threonine-protein kinase haspin (Homo sapiens) (UniProt Q8TF76)", "assay": "Inhibition of human GSG2 at 1 uM using histon H3 as substrate in presence of 33P-ATP by ProQinase assay"}, "[19]": {"biological_target": "Eukaryotic translation initiation factor 2-alpha kinase 3 (Homo sapiens) (UniProt Q9NZJ5)", "sequence (Q9NZJ5 whole entry)": "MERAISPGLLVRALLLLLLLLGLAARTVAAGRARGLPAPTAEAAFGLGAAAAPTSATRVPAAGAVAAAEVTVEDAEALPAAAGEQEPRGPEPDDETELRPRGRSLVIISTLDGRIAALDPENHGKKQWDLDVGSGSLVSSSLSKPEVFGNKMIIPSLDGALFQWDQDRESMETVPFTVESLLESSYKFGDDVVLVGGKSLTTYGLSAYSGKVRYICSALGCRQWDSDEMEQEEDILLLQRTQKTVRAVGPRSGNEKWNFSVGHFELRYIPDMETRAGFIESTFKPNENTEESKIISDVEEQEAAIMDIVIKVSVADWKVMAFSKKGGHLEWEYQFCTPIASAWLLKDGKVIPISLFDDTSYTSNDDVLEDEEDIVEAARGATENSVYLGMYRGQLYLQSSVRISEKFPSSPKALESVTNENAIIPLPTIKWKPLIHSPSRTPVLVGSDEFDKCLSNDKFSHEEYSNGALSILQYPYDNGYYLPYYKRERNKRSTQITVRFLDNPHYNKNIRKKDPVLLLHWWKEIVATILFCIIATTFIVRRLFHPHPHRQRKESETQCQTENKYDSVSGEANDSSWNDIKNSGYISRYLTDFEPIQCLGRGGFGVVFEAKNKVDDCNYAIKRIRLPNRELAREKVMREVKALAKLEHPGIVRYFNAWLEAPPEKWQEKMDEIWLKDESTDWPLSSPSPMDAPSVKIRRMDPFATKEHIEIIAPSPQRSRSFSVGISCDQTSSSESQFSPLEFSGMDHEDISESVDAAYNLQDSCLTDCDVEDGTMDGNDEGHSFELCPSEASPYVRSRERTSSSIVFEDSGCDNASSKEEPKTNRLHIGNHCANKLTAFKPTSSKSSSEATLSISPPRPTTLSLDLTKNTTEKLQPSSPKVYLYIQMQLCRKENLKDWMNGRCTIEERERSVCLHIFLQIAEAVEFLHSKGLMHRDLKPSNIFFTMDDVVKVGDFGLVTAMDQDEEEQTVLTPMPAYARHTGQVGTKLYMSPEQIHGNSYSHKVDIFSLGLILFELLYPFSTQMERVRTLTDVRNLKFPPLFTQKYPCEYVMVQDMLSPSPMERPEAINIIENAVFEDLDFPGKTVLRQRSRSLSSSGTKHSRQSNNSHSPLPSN", "assay": "Inhibition of human EIF2AK3 at 1 uM using casein as substrate in presence of 33P-ATP by ProQinase assay"}, "[20]": {"biological_target": "Serine/threonine-protein kinase PAK 5 (Homo sapiens) (UniProt Q9P286)", "assay": "Inhibition of human PAK7 at 1 uM using bio-4xCHKT as substrate in presence of 33P-ATP by ProQinase assay"}, "[21]": {"biological_target": "Phosphatidylinositol 4,5-bisphosphate 3-kinase catalytic subunit gamma isoform (Homo sapiens, UniProt P48736)", "assay": "Inhibition of PI3Kgamma (unknown origin) using PtdIns(4,5)P2 as substrate preincubated for 20 mins followed by substrate addition and measured after 80 mins by Kinase-Glo assay"}, "[22]": {"biological_target": "Receptor tyrosine-protein kinase erbB-4 (Homo sapiens) (UniProt Q15303)", "sequence (Q15303 whole entry)": "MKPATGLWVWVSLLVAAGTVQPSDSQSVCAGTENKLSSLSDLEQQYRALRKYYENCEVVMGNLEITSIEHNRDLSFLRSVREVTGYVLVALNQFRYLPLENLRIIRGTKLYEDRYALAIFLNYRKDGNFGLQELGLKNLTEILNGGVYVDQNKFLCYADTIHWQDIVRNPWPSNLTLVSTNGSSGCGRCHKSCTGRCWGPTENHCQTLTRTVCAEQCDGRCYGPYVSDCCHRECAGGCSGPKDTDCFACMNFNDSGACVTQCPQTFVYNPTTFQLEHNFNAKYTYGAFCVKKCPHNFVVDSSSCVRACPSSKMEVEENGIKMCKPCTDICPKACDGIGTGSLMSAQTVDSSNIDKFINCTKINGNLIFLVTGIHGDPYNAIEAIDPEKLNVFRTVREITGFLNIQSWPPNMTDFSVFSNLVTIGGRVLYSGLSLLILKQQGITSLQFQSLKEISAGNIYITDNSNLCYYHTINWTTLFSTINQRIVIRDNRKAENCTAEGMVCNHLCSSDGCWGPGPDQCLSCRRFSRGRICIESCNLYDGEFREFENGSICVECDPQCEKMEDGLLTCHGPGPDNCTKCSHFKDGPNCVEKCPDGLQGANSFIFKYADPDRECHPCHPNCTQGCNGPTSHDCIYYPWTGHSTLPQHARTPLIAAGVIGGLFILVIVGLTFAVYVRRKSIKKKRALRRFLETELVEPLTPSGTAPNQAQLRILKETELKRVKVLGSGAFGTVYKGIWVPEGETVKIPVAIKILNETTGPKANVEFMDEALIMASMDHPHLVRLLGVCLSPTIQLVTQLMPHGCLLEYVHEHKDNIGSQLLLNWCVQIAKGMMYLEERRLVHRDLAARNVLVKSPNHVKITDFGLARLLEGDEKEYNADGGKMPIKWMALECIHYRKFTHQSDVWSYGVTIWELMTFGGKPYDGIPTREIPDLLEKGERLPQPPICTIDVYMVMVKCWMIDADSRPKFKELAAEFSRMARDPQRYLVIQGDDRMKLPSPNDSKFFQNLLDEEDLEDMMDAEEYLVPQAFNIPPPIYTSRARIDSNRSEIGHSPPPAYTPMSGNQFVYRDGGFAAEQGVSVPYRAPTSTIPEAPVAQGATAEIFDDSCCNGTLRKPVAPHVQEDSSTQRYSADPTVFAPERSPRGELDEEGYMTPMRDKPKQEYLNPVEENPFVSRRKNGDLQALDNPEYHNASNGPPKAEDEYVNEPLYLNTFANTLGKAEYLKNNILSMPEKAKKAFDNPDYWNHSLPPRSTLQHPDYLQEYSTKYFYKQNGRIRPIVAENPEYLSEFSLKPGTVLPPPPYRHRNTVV", "assay": "Inhibition of human ERBB4 at 1 uM using polyEy as substrate in presence of 33P-ATP by ProQinase assay"}, "[23]": {"biological_target": "Serine/threonine-protein kinase tousled-like 2 (Homo sapiens) (UniProt Q86UE8)", "assay": "Inhibition of human TLK2 at 1 uM using RB-S6P as substrate in presence of 33P-ATP by ProQinase assay"}, "[24]": {"biological_target": "Ribosomal protein S6 kinase alpha-5 (Homo sapiens) (UniProt O75582)", "details": "Sf21, dose 1.0 µM, time 30.0 min"}, "[25]": {"biological_target": "Phosphatidylinositol 4-phosphate 3-kinase C2 domain-containing subunit beta (Homo sapiens, UniProt O00750)", "assay": "Inhibition of PI3KC2beta (unknown origin) at 1 uM"}}, "note": "Activity calls are given as the source filed them. The calls are words filed in the database; no cut-off is given here.", "data": [{"smiles": "CC(C)(O)CNc1ncc(-c2ccnc(Nc3ccnc(Cl)c3)n2)c(CC2CC2)n1", "values": [{"measurement": "Activity", "setting": "[1]", "result": 51, "unit": "%"}, {"measurement": "inhibition", "setting": "[2]", "result": "inactive"}, {"measurement": "Activity", "setting": "[3]", "result": 113, "unit": "%"}, {"measurement": "inhibition", "setting": "[4]", "result": "inactive"}, {"measurement": "inhibition", "setting": "[5]", "result": "inactive"}, {"measurement": "inhibition", "setting": "[6]", "result": "inactive"}, {"measurement": "inhibition", "setting": "[7]", "result": "inactive"}, {"measurement": "inhibition", "setting": "[8]", "result": "inactive"}, {"measurement": "inhibition", "setting": "[9]", "result": "inactive"}, {"measurement": "IC50", "setting": "[10]", "result": 1070, "unit": "nM"}, {"measurement": "inhibition", "setting": "[11]", "result": "inactive"}, {"measurement": "inhibition", "setting": "[12]", "result": "inactive"}, {"measurement": "inhibition", "setting": "[13]", "result": "inactive"}, {"measurement": "Activity", "setting": "[14]", "result": 36, "unit": "%"}, {"measurement": "Activity", "setting": "[15]", "result": 77, "unit": "%"}, {"measurement": "Activity", "setting": "[16]", "result": 111, "unit": "%"}, {"measurement": "inhibition", "setting": "[17]", "result": "inactive"}, {"measurement": "inhibition", "setting": "[18]", "result": "inactive"}, {"measurement": "inhibition", "setting": "[19]", "result": "inactive"}, {"measurement": "inhibition", "setting": "[20]", "result": "inactive"}, {"measurement": "IC50", "setting": "[21]", "result": 2680, "unit": "nM"}, {"measurement": "inhibition", "setting": "[22]", "result": "inactive"}, {"measurement": "inhibition", "setting": "[23]", "result": "inactive"}, {"measurement": "Activity", "setting": "[24]", "result": 105, "unit": "%"}, {"measurement": "inhibition", "setting": "[25]", "result": "inactive"}]}]}
